Compound activity (PubChem BioAssay)
Lung fibro prol: blocks proliferation of human lung fibroblasts | 85,000 tested, 1.1% active | viability, % at 10 µM | LL 47 human lung fibroblast viability, ATP luminescence; hits give low values;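 active means viability at or below 50% in the single dose screen; inactive means viability above 50%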;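 further: compound exposure lasted 72 h before the ATP readout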
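Signal: luminescent ATP detection, CellTiter-Glo; assay system: LL 47 human lung fibroblasts; input: 1,150 cells/well; incubation: overnight cell rest, 72 h compound treatment at 37 °C; measure: % viability versus median cells-only luminescence; medium: IMEM growth medium with 15% fetal bovine serum; dosing: compound addition at 0.1% DMSO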
H69AR growth 86K: growth inhibitors of human H69AR lung tumor cells | H69AR lung tumor viability, ATP luminescence, 72 h; hits give low values | 85,000 tested, 6% active | viability, % at 10 µM | AID 598;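 active means viability at or below 40%; inactive means viability above 40%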;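 further: multidrug resistant small cell line overexpressing MRP-1 efflux transporter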
HUVEC inhibit: human endothelial cell proliferation inhibition | HUVEC proliferation, CellTiter-Glo luminescence, 72 h; hits give low values | viability, % at 10 µM (by protocol) | AID 648 | 86,000 tested, 1.1% active;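 active means viability at or below 30%; inactive means viability above 30%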
bCat KO growth: beta-catenin-lacking colon tumor cell growth suppression. viability, % at 10 µM. 140,000 tested, 1.5% active. HCT116 beta-catenin knockout viability, CellTiter-Glo, 60 h; hits give low values. AID 818;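 active means viability at or under a set limit, the compound median less 4 SD, cut at about 6% in these data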
PTEN del growth: growth suppressors of cells with PTEN tumor suppressor deletion; HCT116 PTEN-null viability, CellTiter-Glo, 60 h; hits give low values; 140,000 tested, 1.2% active; AID 827; viability, % at 10 µM;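 active means viability at or below a set limit, 4 SD under the median of all tested compounds, cut at about 3.7% in these data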;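 further: PTEN knockout HCT116 line with beta catenin targeted HCT116 as companion control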
Each line names hits and unclear results; the compound was inactive in the other large screens. This excerpt belongs to a sample that is enriched for hits.

CCS(=O)(=O)N1Cc2ccccc2CC1C(=O)Nc1nnc(SCc2ccc(F)cc2)s1 (centres undefined)	none (no result: Lung fibro prol, H69AR growth 86K, HUVEC inhibit)
C=CCNc1nc(N2CCCC2)nc2ccccc12	none
Cc1cccc(NC(=S)N/N=C/c2ccc([N+](=O)[O-])s2)c1	bCat KO growth 1.0, PTEN del growth 0.8 (no result: Lung fibro prol, H69AR growth 86K, HUVEC inhibit)
Oc1ccccc1-c1nc(NCC2CCCO2)c2ccccc2n1 (centres undefined)	H69AR growth 86K 35.5
COc1ccc2[nH]c(O)c(N=O)c2c1	none (no result: Lung fibro prol, H69AR growth 86K, HUVEC inhibit)
CCOC(=O)Cc1c(C)nc2c(C#N)c[nH]n2c1=O	none
COc1ccc(OC)c(C2CC(=O)c3c([nH]c(C(=O)OCC4CCCO4)c3C)C2)c1 (centres undefined)	none (no result: Lung fibro prol, H69AR growth 86K, HUVEC inhibit)
OCCN1CCN(Cc2cc(Cl)c3cccnc3c2O)CC1	H69AR growth 86K 37
Cc1nn2c(=O)nc3sc4c(c3c2[nH]c1=O)CCCC4	none (no result: bCat KO growth, PTEN del growth)
C=C1[C@@H](C)C2[C@H](Cc3ccccc3)NC(=O)[C@]23OC(=O)CC[C@H](O)CCC[C@H](C)C/C=C/[C@H]3[C@@H]1O (some centres undefined)	Lung fibro prol 25, H69AR growth 86K 38, HUVEC inhibit 15 (no result: bCat KO growth, PTEN del growth)
COc1ccc(-c2cc(C(F)(F)F)n3nc(C(=O)NCc4ccco4)c(Cl)c3n2)cc1	H69AR growth 86K 37, bCat KO growth 4.4
Oc1ccccc1-c1nc(NCCN2CCOCC2)c2ccccc2n1	H69AR growth 86K 12
O=C(Nc1ccc(-c2nc3cc(Cl)ccc3o2)cc1)C1CCCO1 (centres undefined)	H69AR growth 86K 33.5
COc1ccc(C(=O)/C=C/Nc2ccc(S(=O)(=O)Nc3onc(C)c3C)cc2)cc1	none (no result: Lung fibro prol, H69AR growth 86K, HUVEC inhibit)
CCOc1ccc2nc(NS(=O)(=O)Cc3ccccc3)sc2c1	H69AR growth 86K 20.6
C=CCn1c(=O)/c(=C/c2ccc(F)cc2)s/c1=C(\C#N)c1nnc2n1CCCCC2	H69AR growth 86K 39
COc1cccc(-c2nc(NCC3CCCO3)c3ccccc3n2)c1O (centres undefined)	H69AR growth 86K 31.9
COc1ccc(C(=O)N/N=C/c2sc3ccccc3c2O)cc1	bCat KO growth 3.3, PTEN del growth 3.5 (no result: Lung fibro prol, H69AR growth 86K, HUVEC inhibit)
CCC(C)c1ccccc1NC(=O)CN1CCN(C/C=C/c2ccccc2)CC1 (centres undefined)	none (no result: Lung fibro prol, H69AR growth 86K, HUVEC inhibit)
c1ccc2c(c1)OCC(c1csc3ncnc(N4CCCCC4)c13)O2 (centres undefined)	none (no result: Lung fibro prol)
COc1ccccc1N(CN1C(=O)c2ccccc2C1=O)C(=O)c1cccc(C)c1	none (no result: Lung fibro prol, H69AR growth 86K, HUVEC inhibit)
COc1ccc(C(=O)NCc2nnc(SCC(=O)N3CCc4ccccc43)n2Cc2ccccc2)cc1	none (no result: Lung fibro prol, H69AR growth 86K, HUVEC inhibit)
CC(C)(C)c1ccc(C(O)CCCN2CCC(C(O)(c3ccccc3)c3ccccc3)CC2)cc1 (centres undefined)	Lung fibro prol 2.6, H69AR growth 86K 0.8, HUVEC inhibit 2.4, bCat KO growth 0.7, PTEN del growth 0.8
Cc1ccc(NC(=O)CCC(=O)OCC(=O)c2ccc(Oc3ccc([N+](=O)[O-])cc3)cc2)c(C)c1	none (no result: Lung fibro prol, H69AR growth 86K, HUVEC inhibit)
c1coc(CN(Cc2ccco2)c2ncnc3c2oc2ccccc23)c1	H69AR growth 86K 22.1
CC(C)(C)NC(=O)c1cccc(NC(=O)c2ccco2)c1	none
Cc1ccc(Cl)cc1NC(=O)CC(O)(C(F)(F)F)C(F)(F)F	H69AR growth 86K 4.5
Cc1ccc(S(=O)(=O)Nc2nc3ccccc3nc2NCc2ccco2)cc1	H69AR growth 86K 36
CCCOCCOC(=O)c1[nH]c2c(c1C)C(=O)CC(c1cc(OC)ccc1OC)C2 (centres undefined)	H69AR growth 86K 19
Cc1ccc2cc(CN(Cc3ccc(F)cc3)Cc3nnnn3C3CCCC3)c(=O)[nH]c2c1	H69AR growth 86K 35.9
OC(CN1CCN(c2cccc(C(F)(F)F)c2)CC1)c1c[nH]c2ccccc12 (centres undefined)	H69AR growth 86K 2.6
Cc1noc(C)c1C(=O)Nc1sc(C)c(-c2ccccc2)c1C#N	H69AR growth 86K 32
CCOc1c(Br)ccc2c1sc1nc[nH]c(=O)c12	HUVEC inhibit 25.7
CC1CC1C(=O)OCC(=O)NCc1ccccc1Cl (centres undefined)	H69AR growth 86K 29
CCN(CC)S(=O)(=O)c1cc(C)ccc1SC	none (no result: Lung fibro prol, H69AR growth 86K, HUVEC inhibit)
COc1cc(CNC2CCCCCC2)cc(OC)c1O	none
COc1ccc(CCNC(=O)c2cc(-c3cc(C)c(C)cc3O)n[nH]2)cc1OC	H69AR growth 86K 29
O=C(NCC1CCCO1)c1onc(CSc2cccc3ccccc23)c1C(=O)O (centres undefined)	none (no result: Lung fibro prol, H69AR growth 86K, HUVEC inhibit)
CCN(CC)c1ccc2cc(-c3nc4ccccc4[nH]3)c(=O)oc2c1	Lung fibro prol 26, H69AR growth 86K 1.4
Cc1cccc(-c2c3c(=O)n(C)c(=O)n(C)c3cn2C(C)(C)C)c1	none
Clc1cccc2sc(N3CCCCC3)nc12	none (no result: Lung fibro prol, H69AR growth 86K, HUVEC inhibit)
COC(=O)C(CCSC)NC(=O)c1cc2c(n(-c3ccccc3)c1=O)CC(C)(C)CC2=O (centres undefined)	none (no result: Lung fibro prol, H69AR growth 86K, HUVEC inhibit)
CCCCn1c(SCC(=O)Nc2cc(NC(=O)c3ccco3)ccc2C)nc2ccccc2c1=O	H69AR growth 86K 6.8
C=CCn1c(SCc2csc(C)n2)nc2sc3c(c2c1=O)CCCC3	none
Cc1ccc(C2CC(c3ccccc3OC(F)F)Nc3ncnn32)cc1 (centres undefined)	none (no result: Lung fibro prol, H69AR growth 86K, HUVEC inhibit)
c1ccc(-c2cc3c(N4CCOCC4)ncnc3s2)cc1	H69AR growth 86K 31 (no result: Lung fibro prol)
COC(=O)c1cc(OC)c(OC)cc1NC(=O)c1ccc(C)cc1	H69AR growth 86K 16
O=c1c(Cl)c(NCCCO)cnn1-c1nc2ccccc2[nH]1	Lung fibro prol 26.3, H69AR growth 86K 0.6, bCat KO growth 1.3, PTEN del growth 2.0
Cc1ccc(C(=O)N2NC(c3ccc(F)cc3)C3C(=O)N(c4ccc(C)c(C)c4)C(=O)C32)cc1 (centres undefined)	none (no result: Lung fibro prol, H69AR growth 86K, HUVEC inhibit)
CC1CCN(S(=O)(=O)c2ccc(NC(=O)Cn3nnc(-c4ccccc4)n3)cc2)CC1	Lung fibro prol 28.7, H69AR growth 86K 18.7
CCCN(CCC)S(=O)(=O)c1ccc(C(=O)Nc2nnc(CSC)o2)cc1	H69AR growth 86K 32
COc1cc(OC)cc(C(=O)Nn2cc(C(=O)Nc3c(F)cccc3F)c3ccccc3c2=O)c1	none (no result: Lung fibro prol, H69AR growth 86K, HUVEC inhibit)
Cc1c(C(=O)NCC2CCCO2)cccc1[N+](=O)[O-] (centres undefined)	none (no result: Lung fibro prol, H69AR growth 86K, HUVEC inhibit)
CC1(C)Cc2c(cnn2-c2ccccc2)-c2c1c1ccccc1n2CC(O)CBr (centres undefined)	H69AR growth 86K 16
CCOC(=O)c1ccc(NC(=O)CN2C(=O)CSC(C)C2=O)cc1 (centres undefined)	none (no result: Lung fibro prol, H69AR growth 86K, HUVEC inhibit)
CCN1c2ccccc2-c2nc3ccccc3n2C1c1cccs1 (centres undefined)	none (no result: Lung fibro prol, H69AR growth 86K, HUVEC inhibit)
CCC1(C(=O)c2ccc(Cl)cc2)C2c3ccccc3OC(=O)C21C(=O)Nc1ccccc1 (centres undefined)	none (no result: Lung fibro prol, H69AR growth 86K, HUVEC inhibit)
COc1ccc(C2C(C#N)=C(N)N(c3ccccc3C#N)C3=C2C(=O)CCC3)cc1CN1CCCC1 (centres undefined)	none (no result: Lung fibro prol, H69AR growth 86K, HUVEC inhibit)
CC1=C(C(=O)OCc2ccccc2)C(c2cccs2)NC(=O)N1CCCC(=O)O (centres undefined)	none (no result: Lung fibro prol, H69AR growth 86K, HUVEC inhibit)
COC(=O)CCCC(=O)N1CCOCCN(C(=O)CCCC(=O)OC)CCOCC1	none
CCOC(=O)c1cnc(-n2nc(C)cc2C)nc1NCCO	none
COc1cc(C(=O)Oc2ccccc2/C=N/NC(=O)c2ccc(C)c(Cl)c2)cc(OC)c1OC	bCat KO growth 5.2, PTEN del growth 2.7 (no result: Lung fibro prol, H69AR growth 86K, HUVEC inhibit)
